SMILES strings stand for the structures. The source made the active and inactive calls. The rule behind the calls is not given here.

From ChEMBL document CHEMBL3425463, “The quassinoid isobrucein B reduces inflammatory hyperalgesia and cytokine production by post-transcriptional modulation” (J Nat Prod, 2015) come the findings set out here.

Data set [1] has as its system RAW264.7. Nature of the data set: Antiinflammatory activity against mouse RAW264.7 cells assessed as reduction of LPS-induced TNF mRNA expression cells at 10 uM treated 30 mins before LPS challenge measured after 3 hrs by qRT-PCR analysis. The format is functional, cell-based.
In data set [2] the test system is Mus musculus. The data set is described as follows: Antiinflammatory activity in carrageenan-induced mechanical inflammatory hyperalgesia male C57BL/6 mouse model assessed as inhibition of KC/CXCL1 production in inflamed tissue at 5 mg/kg, […] and measured after 3 hrs. Format: functional, organism-based. On the set-up: dose 5 mg/kg.
Data set [3] relates to RAW264.7. The data set is described as follows: Inhibition of NF-kappaB-mediated IkappaBalpha degradation in LPS-induced mouse RAW264.7 cells at 10 uM treated 30 mins before LPS challenge by Western blot analysis. The format is cell-based. The method, boiled down: (§1)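 RAW 264.7 cells treated before LPS. Cytoplasmic and nuclear fractions made by hypotonic/high-salt (420 mM NaCl) lysis; Bradford protein assay; 12% SDS-PAGE. Blots: IκB-α (1:1000) on cytoplasmic and p65 (1:300) on nuclear extracts, ECL detection. Nucleophosmin and actin as fraction markers; bands normalized to medium control.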
(Immunoblotting shows a protein as a band on a membrane.)

For data set [4], the system named is RAW264.7. The data set is described as follows: Antiinflammatory activity against mouse RAW264.7 cells assessed as reduction of LPS-induced IL-1beta production compound pretreated 30 mins of LPS challenge measured after 4 hrs by ELISA. The format is functional, cell-based. A general note: An ELISA detects its analyte on a solid surface through an enzyme-linked reagent.

Data set [5] relates to Mus musculus. The data set is described as follows: Antiinflammatory activity in carrageenan-induced mechanical inflammatory hyperalgesia male C57BL/6 mouse model assessed as inhibition of IL-1beta production in inflamed tissue at 5 mg/kg, […] and measured after 3 hrs. The format is functional, organism-based. On the set-up: dose 5 mg/kg.
Data set [6] has as its system RAW264.7. Nature of the data set: Inhibition of LPS-induced NF-kappaB activation in mouse RAW264.7 cells assessed as reduction luminescence emission at 0.001 to 10 uM pretreated 30 mins before LPS challenge measured after 4 hrs by luciferase reporter gene assay. The format is cell-based. The essentials:
(§2)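 RAW 264.7 NF-κB-luciferase reporter cells pretreated 30 min (0.001−10 μM) before stimulus: LPS 1 μg/mL, PGN 10 μg/mL, TNF 10 ng/mL or PMA 1 μg/mL. Cells lysed at 4 h; luciferin added, luminescence read. Expressed relative to stimulus alone set at 100%. Dexamethasone 1 mM control. n = 4–5.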
On the technique in general: Reporter assays use an easily measured gene product as a stand-in for the process of interest.

The subject of data set [7] is Mus musculus. Nature of the data set: Antihyperalgesic activity in sc dosed male C57BL/6 mouse assessed as reduction in carrageenan-induced mechanical inflammatory hyperalgesia […] and measured after 3 hrs. Format: functional, organism-based.
The test system of data set [8] is RAW264.7. Nature of the data set: Antiinflammatory activity against mouse RAW264.7 cells assessed as reduction of LPS-induced KC/CXCL1 production compound pretreated 30 mins of LPS challenge measured after 4 hrs by ELISA. Format: functional, cell-based.
The subject of data set [9] is peritoneal macrophages (Mus musculus). Nature of the data set: Cytotoxicity against mouse peritoneal macrophages assessed as cell viability at 0.001 to 10 uM pretreated 30 mins by MTT assay in presence of LPS.
Data set [10] relates to RAW264.7. Nature of the data set: Inhibition of PMA-induced NF-kappaB activation in mouse RAW264.7 cells assessed as reduction luminescence emission at 0.001 to 10 uM pretreated 30 mins before LPS challenge measured after 4 hrs by luciferase reporter gene assay. The format is cell-based. The essentials:
as §2

The test system of data set [11] is RAW264.7. The data set is described as follows: Inhibition of LPS-induced NF-kappaB p65 translocation into nucleus in mouse RAW264.7 cells at 10 uM treated 30 mins before LPS challenge by Western blot analysis. Format: cell-based. The method, boiled down: as §1
Data set [12] has as its system RAW264.7. The data set is described as follows: Inhibition of PGN-induced NF-kappaB activation in mouse RAW264.7 cells assessed as reduction luminescence emission at 0.001 to 10 uM pretreated 30 mins before LPS challenge measured after 4 hrs by luciferase reporter gene assay. Format: cell-based. The method, boiled down: as §2
Data set [13] deals with RAW264.7. Nature of the data set: Inhibition of luminescence emission in mouse RAW264.7 cells transfected with luciferase plasmid containing universal promoter PKG at 0.1 to 10 uM after 6 hrs by luciferase reporter gene assay. Format: functional, cell-based. The essentials: (§3)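 RAW 264.7 cells (5 × 10^5/well) in RPMI-1640 with 2% FBS, transfected with a PGK-promoter luciferase plasmid (1 μg/well) for 6 h at 37 °C, 5% CO2. Then treated 6 h with drug, dexamethasone 1 mM, pyrrolidine dithiocarbamate 500 μM or cycloheximide 70 μM. Cells lysed in Tris/NaCl/Tween buffer, pH 7.5, and luminescence read.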

The subject of data set [14] is RAW264.7. The data set is described as follows: Antiinflammatory activity against mouse RAW264.7 cells assessed as reduction of LPS-induced TNF production compound pretreated 30 mins of LPS challenge measured after 4 hrs by ELISA. The format is functional, cell-based.
Data set [15] has as its system Mus musculus. Nature of the data set: Antiinflammatory activity in carrageenan-induced mechanical inflammatory hyperalgesia male C57BL/6 mouse model assessed as inhibition of TNF level production in inflamed tissue at 5 mg/kg, […] and measured after 3 hrs. Details: dose 5 mg/kg. Format: functional, organism-based.
The test system of data set [16] is RAW264.7. Nature of the data set: Inhibition of TNF-induced NF-kappaB activation in mouse RAW264.7 cells assessed as reduction luminescence emission at 0.001 to 10 uM pretreated 30 mins before LPS challenge measured after 4 hrs by luciferase reporter gene assay. Format: cell-based. The method, boiled down:
as §2

Data set [17] concerns Mus musculus. The data set is described as follows: Antihyperalgesic activity in male C57BL/6 mouse assessed as reduction in carrageenan-induced mechanical inflammatory hyperalgesia at 5 mg/kg, […] and measured after 3 hrs. The format is functional, organism-based. On the set-up: dose 5 mg/kg.
Data set [18] deals with RAW264.7. The data set is described as follows: Inhibition of luminescence emission in mouse RAW264.7 cells transfected with luciferase plasmid containing universal promoter PKG at 500 uM after 6 hrs by luciferase reporter gene assay. Format: functional, cell-based. The essentials: as §3
In data set [19] the test system is RAW264.7. Nature of the data set: Inhibition of luminescence emission in mouse RAW264.7 cells transfected with luciferase plasmid containing universal promoter PKG at 1 mM after 6 hrs by luciferase reporter gene assay. Format: functional, cell-based. The method, boiled down: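 RAW 264.7 cells (5 × 10^5/well) in RPMI-1640 with 2% FBS were transfected with pmirGLO dual-luciferase plasmid (1 μg/well, PGK universal promoter) by FuGene 6 for 6 h at 37 °C, 5% CO2. Compound was added ([…] as printed) and incubated 6 h. Cells were lysed in TNT buffer, and luciferin luminescence was read. Controls: dexamethasone, PDTC, cycloheximide.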

Data set [20] deals with RAW264.7. Nature of the data set: Antiinflammatory activity against mouse RAW264.7 cells assessed as reduction of LPS-induced TNF mRNA expression cells at 1 mM treated 30 mins before LPS challenge measured after 3 hrs by qRT-PCR analysis. Format: functional, cell-based. The essentials: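 RAW 264.7 macrophages (1.5 × 10^6 cells/well) in supplemented RPMI-1640 were pretreated with vehicle, test compound or dexamethasone (1 mM) before LPS stimulation. Cells were lysed in TRIzol, and TNF mRNA was measured by quantitative real-time PCR with GAPDH primers. Stock in DMSO diluted in RPMI-1640, final DMSO ≤0.5%.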

Data set [21] has as its system RAW264.7. The data set is described as follows: Inhibition of luminescence emission in mouse RAW264.7 cells transfected with luciferase plasmid containing universal promoter PKG at 70 uM after 6 hrs by luciferase reporter gene assay. Format: functional, cell-based. The essentials:
as §3

The subject of data set [22] is Mus musculus. The data set is described as follows: Inhibition of protein synthesis in carrageenan-induced mechanical inflammatory hyperalgesia male C57BL/6 mouse model assessed as inhibition of TNF production in inflamed tissue at 20 mg/kg, sc […] challenge and measured after 3 hrs by ELISA. The format is functional, organism-based. On the set-up: dose 20 mg/kg.

The subject of data set [23] is Mus musculus. The data set is described as follows: Inhibition of protein synthesis in carrageenan-induced mechanical inflammatory hyperalgesia male C57BL/6 mouse model assessed as inhibition of IL-1beta production in inflamed tissue at 20 mg/kg, sc […] challenge and measured after 3 hrs by ELISA. Details: dose 20 mg/kg. Format: functional, organism-based.

With `COC(=O)[C@@]12OC[C@]34[C@H]([C@@H](O)[C@@H]1O)[C@@]1(C)[C@H](O)C(=O)C=C(C)[C@@H]1C[C@H]3OC(=O)[C@H](OC(C)=O)[C@@H]24` [ISOBRUCEIN B], the inhibition entry in the data set with RAW264.7 [1] and with Mus musculus [15] was “inactive” each time. For the same molecule, the inhibition entry in the data set on Mus musculus [2], with RAW264.7 [4], with Mus musculus [5], in the data set on RAW264.7 [8], in the data set on RAW264.7 [13] and with RAW264.7 [14] was “Active” each time. For the same molecule, the inhibition entry in the data set with Mus musculus [17] was “Active”. Also, the result in the data set with RAW264.7 [3] and in the data set with RAW264.7 [11] was inactive. Also, the inhibition result in the data set with RAW264.7 [6], in the data set with RAW264.7 [10], in the data set on RAW264.7 [12] and in the data set with RAW264.7 [16] was “Dose-dependent effect” each time. The Activity entry was “Dose-dependent effect” with Mus musculus [7] and “Non-toxic” in [9].

In the case of `S=C(S)N1CCCC1`, in the data set with RAW264.7 [18], the inhibition result is “inactive”.

In the case of `C[C@@H]1C[C@H]2[C@@H]3CCC4=CC(=O)C=C[C@]4(C)[C@@]3(F)[C@@H](O)C[C@]2(C)[C@@]1(O)C(=O)CO`, the inhibition result in the data set on RAW264.7 [19] is “inactive”. The inhibition result in the data set with RAW264.7 [20] was “Active”.

Regarding `C[C@@H]1C[C@@H]([C@H](O)CC2CC(=O)NC(=O)C2)C(=O)[C@@H](C)C1`, the inhibition result in the data set on RAW264.7 [21] and with Mus musculus [23] was “Active” throughout. The inhibition entry in the data set on Mus musculus [22] was “inactive”.
